Measurements taken from ChEMBL document CHEMBL1811814, “Synthesis and evaluation of indole, pyrazole, chromone and pyrimidine based conjugates for tumor growth inhibitory activities--development of highly efficacious cytotoxic agents” (Eur J Med Chem, 2010).

Tests used:
Type in all cases: functional
HCT-15 = assay: Growth inhibition of human HCT15 cells
KM12 = assay: Growth inhibition of human KM12 cells
SW-620 = assay: Growth inhibition of human SW620 cells
SF-295 [1] = assay: Growth inhibition of human SF295 cells
SF-539 = assay: Growth inhibition of human SF539 cells
SNB-19 [2] = assay: Growth inhibition of human SNB19 cells
SNB-75 = assay: Growth inhibition of human SNB75 cells
SK-MEL-5 = assay: Growth inhibition of human SK-MEL-5 cells
UACC-257 = assay: Growth inhibition of human UACC257 cells
IGROV-1 [3] = assay: Growth inhibition of human IGROV1 cells
Summary of the method: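 Follow-up panel testing at five concentrations (10^-4, 10^-5, 10^-6, 10^-7 and 10^-8 M) across the 60 human tumor cell lines. GI50 was obtained for each line from the concentration-response data, with the panel average GI50 also reported.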

OVCAR-3 = assay: Growth inhibition of human OVCAR3 cells
OVCAR-4 = assay: Growth inhibition of human OVCAR4 cells
OVCAR-8 = assay: Growth inhibition of human OVCAR8 cells
NCI/ADR-RES [4] = assay: Growth inhibition of human NCI/ADR-RES cells
CAKI-1 [5] = assay: Growth inhibition of human Caki1 cells
SN12C [6] = assay: Growth inhibition of human SN12C cells
TK-10 = assay: Growth inhibition of human TK10 cells
MDA-MB-231 [7] = assay: Growth inhibition of human MDA-MB-231 cells
[8] = Growth inhibition of human Hs 578T cells
MDA-MB-468 = assay: Growth inhibition of human MDA-MB-468 cells
K562 = assay: Growth inhibition of human K562 cells assessed tumor cell growth at 10^-5 M; design: scale not given: the % may be the effect or the level left
Summary of the method: (§1)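 NCI 60-human-tumor-cell-line panel screen. Each compound was tested at a single concentration of 10^-5 M, and percent growth of tumor cells was recorded for each cell line. Growth inhibition was expressed from these percent-growth values.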

MOLT-4 = assay: Growth inhibition of human MOLT4 cells assessed tumor cell growth at 10^-5 M; design: scale not given: the % may be the effect or the level left; summary of the method: as §1
SR = assay: Growth inhibition of human SR cells assessed tumor cell growth at 10^-5 M; design: scale not given: the % may be the effect or the level left
Summary of the method: (§2)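 Single-dose screen at 10^-5 M across the 60 human tumor cell line panel, run to NCI standards. The value is the percent growth of each cell line in the presence of compound. Compounds active at this dose moved on to five-concentration testing (10^-4 to 10^-8 M).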

NCI-H23 = assay: Growth inhibition of human NCI-H23 cells assessed tumor cell growth at 10^-5 M; design: scale not given: the % may be the effect or the level left; summary of the method: as §1
NCI-H460 [9] = assay: Growth inhibition of human NCI-H460 cells assessed tumor cell growth at 10^-5 M; design: scale not given: the % may be the effect or the level left; summary of the method: as §1
HCC 2998 = assay: Growth inhibition of human HCC2998 cells assessed tumor cell growth at 10^-5 M; design: scale not given: the % may be the effect or the level left; summary of the method: as §1
HCT-116 = assay: Growth inhibition of human HCT116 cells assessed tumor cell growth at 10^-5 M; design: scale not given: the % may be the effect or the level left; summary of the method: as §1
SF-295 [10] = assay: Growth inhibition of human SF295 cells assessed tumor cell growth at 10^-5 M; design: scale not given: the % may be the effect or the level left; summary of the method: as §1
SNB-19 [11] = assay: Growth inhibition of human SNB19 cells assessed tumor cell growth at 10^-5 M; design: scale not given: the % may be the effect or the level left; summary of the method: as §2
LOX IMVI = assay: Growth inhibition of human LOXIMVI cells assessed tumor cell growth at 10^-5 M; design: scale not given: the % may be the effect or the level left; summary of the method: as §1
Malme-3M = assay: Growth inhibition of human MALME-3M cells assessed tumor cell growth at 10^-5 M; design: scale not given: the % may be the effect or the level left; summary of the method: as §1
M14 = assay: Growth inhibition of human M14 cells assessed tumor cell growth at 10^-5 M; design: scale not given: the % may be the effect or the level left; summary of the method: as §1
MDA-MB-435 = assay: Growth inhibition of human MDA-MB-435 cells assessed tumor cell growth at 10^-5 M; design: scale not given: the % may be the effect or the level left; summary of the method: as §1
SK-MEL-2 = assay: Growth inhibition of human SK-MEL-2 cells assessed tumor cell growth at 10^-5 M; design: scale not given: the % may be the effect or the level left; summary of the method: as §1
SK-MEL-28 = assay: Growth inhibition of human SK-MEL-28 cells assessed tumor cell growth at 10^-5 M; design: scale not given: the % may be the effect or the level left; summary of the method: as §1
IGROV-1 [12] = assay: Growth inhibition of human IGROV1 cells assessed tumor cell growth at 10^-5 M; design: scale not given: the % may be the effect or the level left; summary of the method: as §1
NCI/ADR-RES [13] = assay: Growth inhibition of human NCI/ADR-RES cells assessed tumor cell growth at 10^-5 M; design: scale not given: the % may be the effect or the level left; summary of the method: as §1
786-0 = assay: Growth inhibition of human 786-0 cells assessed tumor cell growth at 10^-5 M; design: scale not given: the % may be the effect or the level left; summary of the method: as §1
CAKI-1 [14] = assay: Growth inhibition of human Caki1 cells assessed tumor cell growth at 10^-5 M; design: scale not given: the % may be the effect or the level left; summary of the method: as §1
RXF 393 = assay: Growth inhibition of human RXF393 cells assessed tumor cell growth at 10^-5 M; design: scale not given: the % may be the effect or the level left; summary of the method: as §1
SN12C [15] = assay: Growth inhibition of human SN12C cells assessed tumor cell growth at 10^-5 M; design: scale not given: the % may be the effect or the level left; summary of the method: as §1
UO-31 = assay: Growth inhibition of human UO31 cells assessed tumor cell growth at 10^-5 M; design: scale not given: the % may be the effect or the level left; summary of the method: as §2
DU-145 = assay: Growth inhibition of human DU145 cells assessed tumor cell growth at 10^-5 M; design: scale not given: the % may be the effect or the level left; summary of the method: as §1
MDA-MB-231 [16] = assay: Growth inhibition of human MDA-MB-231 cells assessed tumor cell growth at 10^-5 M; design: scale not given: the % may be the effect or the level left; summary of the method: as §1
[17] = Growth inhibition of human RPMI8266 cells
EKVX = assay: Growth inhibition of human EKVX cells
HOP-62 = assay: Growth inhibition of human HOP62 cells
NCI-H322M = assay: Growth inhibition of human NCI-H322M cells
NCI-H460 [18] = assay: Growth inhibition of human NCI-H460 cells
COLO 205 = assay: Growth inhibition of human COLO205 cells
[19] = read-out: LC50 (the source's name)

CC1=NN(c2cccc(Cl)c2)C(=O)/C1=C\c1c(O)ccc2ccccc12
GI50 (HCT-15): > 100 µM | CC50 (HCT-15; [19]): > 100 µM | GI50 (KM12): > 100 µM | CC50 (KM12; [19]): > 100 µM | GI50 (SW-620): > 100 µM | CC50 (SW-620; [19]): > 100 µM | GI50 (SF-295 [1]): 22.9 µM | CC50 (SF-295 [1]; [19]): > 100 µM | GI50 (SF-539): 0.01 µM | CC50 (SF-539; [19]): > 100 µM | GI50 (SNB-19 [2]): 45.7 µM | CC50 (SNB-19 [2]; [19]): > 100 µM | GI50 (SNB-75): 0.9 µM | CC50 (SNB-75; [19]): > 100 µM | GI50 (SK-MEL-5): > 100 µM | CC50 (SK-MEL-5; [19]): > 100 µM | GI50 (UACC-257): > 100 µM | CC50 (UACC-257; [19]): > 100 µM | GI50 (IGROV-1 [3]): 26.9 µM | CC50 (IGROV-1 [3]; [19]): > 100 µM | GI50 (OVCAR-3): 58.8 µM | CC50 (OVCAR-3; [19]): > 100 µM | GI50 (OVCAR-4): > 100 µM | CC50 (OVCAR-4; [19]): > 100 µM | GI50 (OVCAR-8): > 100 µM | CC50 (OVCAR-8; [19]): > 100 µM | GI50 (NCI/ADR-RES [4]): > 100 µM | CC50 (NCI/ADR-RES [4]; [19]): > 100 µM | GI50 (CAKI-1 [5]): > 100 µM | CC50 (CAKI-1 [5]; [19]): > 100 µM | GI50 (SN12C [6]): > 100 µM | CC50 (SN12C [6]; [19]): > 100 µM | GI50 (TK-10): 34.6 µM | CC50 (TK-10; [19]): > 100 µM | GI50 (MDA-MB-231 [7]): 36.3 µM | CC50 (MDA-MB-231 [7]; [19]): > 100 µM | GI50 [8]: 32.3 µM | CC50 [8, 19]: > 100 µM | GI50 (MDA-MB-468): 17.7 µM | CC50 (MDA-MB-468; [19]): > 100 µM | Activity (K562): 99.09% | Activity (MOLT-4): 44.19% | Activity (SR): 29.7% | Activity (NCI-H23): -1.95% | Activity (NCI-H460 [9]): 79.03% | Activity (HCC 2998): -22.22% | Activity (HCT-116): 8.69% | Activity (SF-295 [10]): 25.62% | Activity (SNB-19 [11]): 31.43% | Activity (LOX IMVI): -79.39% | Activity (Malme-3M): 58.97% | Activity (M14): 18.24% | Activity (MDA-MB-435): 20.68% | Activity (SK-MEL-2): 38.07% | Activity (SK-MEL-28): 35.25% | Activity (IGROV-1 [12]): 33.94% | Activity (NCI/ADR-RES [13]): 75.31% | Activity (786-0): -46.85% | Activity (CAKI-1 [14]): 34.96% | Activity (RXF 393): -76.85% | Activity (SN12C [15]): 23.59% | Activity (UO-31): 66.56% | Activity (DU-145): 35.43% | Activity (MDA-MB-231 [16]): 4.08% | GI50 [17]: > 100 µM | CC50 [17, 19]: > 100 µM | GI50 (EKVX): > 100 µM | CC50 (EKVX; [19]): > 100 µM | GI50 (HOP-62): 31.6 µM | CC50 (HOP-62; [19]): > 100 µM | GI50 (NCI-H322M): > 100 µM | CC50 (NCI-H322M; [19]): > 100 µM | GI50 (NCI-H460 [18]): > 100 µM | CC50 (NCI-H460 [18]; [19]): > 100 µM | GI50 (COLO 205): > 100 µM | LC50 (COLO 205): > 100 µM
